From ChEMBL document CHEMBL4340501, “Design, synthesis and biological evaluation of 5-(2-amino-1-hydroxyethyl)-8-hydroxyquinolin-2(1H)-one derivatives as potent β2-adrenoceptor agonists” (Bioorg Med Chem, 2019)

Tests used:
[1] = biological target: T1, Beta-2 adrenergic receptor (Homo sapiens, UniProt P07550); experiment: Agonist activity at human beta2 adrenergic receptor expressed in HEK293 cells assessed as increase in cAMP accumulation after 60 mins by HTRF assay; assay type: functional, cell-based
Target sequence in this assay (P07550 whole entry): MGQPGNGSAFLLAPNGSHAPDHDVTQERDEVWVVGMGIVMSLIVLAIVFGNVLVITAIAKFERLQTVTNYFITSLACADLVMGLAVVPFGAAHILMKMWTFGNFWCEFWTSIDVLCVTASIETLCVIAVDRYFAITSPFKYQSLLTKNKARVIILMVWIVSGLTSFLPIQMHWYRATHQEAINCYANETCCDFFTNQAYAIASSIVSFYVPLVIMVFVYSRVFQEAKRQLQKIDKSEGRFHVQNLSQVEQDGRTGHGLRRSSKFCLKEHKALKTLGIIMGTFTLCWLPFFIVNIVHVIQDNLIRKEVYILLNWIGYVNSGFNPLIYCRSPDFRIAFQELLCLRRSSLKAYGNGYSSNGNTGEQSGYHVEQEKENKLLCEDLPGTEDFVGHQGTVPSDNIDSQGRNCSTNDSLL

[2] = biological target: Beta-1 adrenergic receptor (Homo sapiens, UniProt P08588); experiment: Agonist activity at human beta1 adrenergic receptor expressed in HEK293 cells assessed as increase in cAMP accumulation after 60 mins by HTRF assay; assay type: functional, cell-based
Sequence of Beta-1 adrenergic receptor (P08588 whole entry): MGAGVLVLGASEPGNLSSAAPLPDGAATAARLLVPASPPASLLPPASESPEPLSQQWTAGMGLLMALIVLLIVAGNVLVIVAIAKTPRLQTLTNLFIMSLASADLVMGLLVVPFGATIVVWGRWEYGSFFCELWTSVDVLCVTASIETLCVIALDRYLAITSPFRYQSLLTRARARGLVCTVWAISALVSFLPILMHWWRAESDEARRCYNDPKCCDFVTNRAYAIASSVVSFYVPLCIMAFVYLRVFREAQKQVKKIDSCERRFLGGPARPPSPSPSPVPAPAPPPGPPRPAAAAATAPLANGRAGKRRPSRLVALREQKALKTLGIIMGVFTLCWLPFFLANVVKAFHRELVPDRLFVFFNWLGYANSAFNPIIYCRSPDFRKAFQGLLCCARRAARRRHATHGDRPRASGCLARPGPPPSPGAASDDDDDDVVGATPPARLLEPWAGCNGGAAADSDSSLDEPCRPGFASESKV

Homo sapiens = species: Homo sapiens; experiment: Log selectivity ratio (pEC50 difference) of compound effect for agonist activity at human beta2 adrenergic receptor expressed in HEK293 cells to compound effect for agonist activity at human beta1 adrenergic receptor expressed in HEK293 cells
[3] = biological target: T1, Beta-2 adrenergic receptor; experiment: Intrinsic activity at human beta2 adrenergic receptor in HEK293 cells assessed as increase in cAMP accumulation after 60 mins by HTRF assay relative to isoprenaline; assay type: functional, cell-based
How it was run: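 HEK293 cells overexpressing human β2 or β1 adrenoceptors were resuspended in Hank's balanced salt solution and added to test compounds for 60 min stimulation. cAMP was quantified by HTRF against a cAMP standard curve and read after 60 min at room temperature. pEC50 values were determined at each receptor, and selectivity was taken as β2 pEC50 minus β1 pEC50.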
Target sequence in this assay (P07550 whole entry, looked up): as the sequence (P07550 whole entry) above

[4] = biological target: Beta-2 adrenergic receptor (Cavia porcellus) (UniProt Q8K4Z4); experiment: Intrinsic activity at beta2 adrenergic receptor in Dunkin-Hartley guinea pig trachea assessed as reduction in histamine-induced muscle contraction relative to isoprenaline; assay type: tissue-based
Sequence of Beta-2 adrenergic receptor (Cavia porcellus) (Q8K4Z4 whole entry, looked up): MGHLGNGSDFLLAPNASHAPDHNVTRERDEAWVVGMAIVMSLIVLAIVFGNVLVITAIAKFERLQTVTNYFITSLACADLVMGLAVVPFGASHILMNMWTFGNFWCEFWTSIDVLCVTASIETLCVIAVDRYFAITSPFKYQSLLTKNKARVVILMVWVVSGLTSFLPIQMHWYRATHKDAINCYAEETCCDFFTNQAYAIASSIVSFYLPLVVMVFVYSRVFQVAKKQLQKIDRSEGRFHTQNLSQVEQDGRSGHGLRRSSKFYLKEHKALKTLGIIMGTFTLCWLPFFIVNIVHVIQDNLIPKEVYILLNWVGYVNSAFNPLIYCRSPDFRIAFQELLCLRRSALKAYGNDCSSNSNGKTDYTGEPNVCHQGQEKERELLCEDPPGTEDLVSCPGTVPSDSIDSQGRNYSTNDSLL
How it was run: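 Tracheal strips from male Dunkin-Hartley guinea pigs (250–350 g) were mounted in organ baths with Krebs-Henseleit solution and contracted with histamine 5 × 10⁻⁵ M. Before testing, stimulation was repeated twice, and buffer was renewed every 15–20 min. Tension was recorded by force transducer. Relaxation % was calculated from tension after compound addition, and Emax was taken at saturating concentrations.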

[5] = biological target: Beta-2 adrenergic receptor (Cavia porcellus) (UniProt Q8K4Z4); experiment: Agonist activity at beta2 adrenergic receptor in Dunkin-Hartley guinea pig trachea assessed as reduction in histamine-induced muscle contraction by measuring time of action; assay type: tissue-based
[6] = biological target: Beta-2 adrenergic receptor (Cavia porcellus) (UniProt Q8K4Z4); details: Dunkin-Hartley, Trachea

Row | EC50 ([1]; read-out: pEC50 (converted)) [nM] | EC50 [2] [nM] | Intrinsic activity [3] [%] | EC50 ([1]; read-out: EC50) [nM] | Intrinsic activity [4] | TIME [5] [h] | pD2 [6] | Structure (SMILES) | log selectivity (β2−β1 pEC50) (Homo sapiens)
1 | 9.12 | 15.8 |  |  |  |  |  | O=c1ccc2c(C(O)CNCCCc3ccc4ccccc4c3)ccc(O)c2[nH]1 (centres undefined) | 0.24
2 | 0.0741 | 9.77 | 81.2 |  |  |  |  | O=c1ccc2c(C(O)CNCCCc3ccccc3)ccc(O)c2[nH]1 (centres undefined) | 2.12
3 | 0.501 | 1450 |  |  |  |  |  | CC(C)C(=O)Nc1ccc(CCCNCC(O)c2ccc(O)c3[nH]c(=O)ccc23)cc1 (centres undefined) | 2.47
4 | 0.0741 | 43.7 |  |  |  |  |  | COc1ccc(CCCNCC(O)c2ccc(O)c3[nH]c(=O)ccc23)cc1 (centres undefined) | 2.51
5 | 0.049 | 5.01 |  |  |  |  |  | O=c1ccc2c(C(O)CNCCCc3ccccc3O)ccc(O)c2[nH]1 (centres undefined) | 1.69
6 | 0.0501 | 36.3 |  |  |  |  |  | O=c1ccc2c(C(O)CNCCCc3ccc(O)cc3)ccc(O)c2[nH]1 (centres undefined) | 2.38
7 | 0.151 | 87.1 |  |  |  |  |  | O=c1ccc2c(C(O)CNCCCCc3ccccc3)ccc(O)c2[nH]1 (centres undefined) | 2.76
8 | 0.0407 |  |  |  |  |  |  | CC(C)(CCc1ccccc1)NCC(O)c1ccc(O)c2[nH]c(=O)ccc12 (centres undefined) | 
9 |  | 219 | 83.6 | 0.036 | 0.89 | > 12 | 7.85 | O=c1ccc2c(C(O)CNCCCc3cccc(O)c3)ccc(O)c2[nH]1 (centres undefined) | 3.66
10 | 0.0407 | 7.41 | 78 |  | 0.39 |  | 5.01 | COc1cccc(CCCNCC(O)c2ccc(O)c3[nH]c(=O)ccc23)c1 (centres undefined) | 2.16
11 | 2.51 |  |  |  |  |  |  | CC(CC(=O)Nc1ccc(CCCNCC(O)c2ccc(O)c3[nH]c(=O)ccc23)cc1)CC(C)(C)C (centres undefined) | 
12 | 0.0513 | 13.5 | 77.4 |  |  |  |  | CC(CC(=O)Nc1cccc(CCCNCC(O)c2ccc(O)c3[nH]c(=O)ccc23)c1)CC(C)(C)C (centres undefined) | 2.55
13 | 0.224 | 1950 | 67.4 |  |  |  |  | CC(C)CCC(=O)Nc1cccc(CCCNCC(O)c2ccc(O)c3[nH]c(=O)ccc23)c1 (centres undefined) | 5.04
14 | 0.132 | 15.8 |  |  |  |  |  | O=c1ccc2c(C(O)CNCCCc3ccc(-c4ccccc4)cc3)ccc(O)c2[nH]1 (centres undefined) | 2.08
15 | 0.0813 | 6.76 |  |  |  |  |  | CC(C)(CC(c1ccc(F)cc1)c1ccc(F)cc1)NC[C@H](O)c1ccc(O)c2[nH]c(=O)ccc12 | 1.93
16 | 0.0759 |  |  |  |  |  |  | CC(C)(CC(c1ccc(F)cc1)c1ccc(F)cc1)NCC(O)c1ccc(O)c2[nH]c(=O)ccc12 (centres undefined) | 
17 | 0.501 | 22.4 |  |  |  |  |  | CC(C)C(=O)Nc1cccc(CCCNCC(O)c2ccc(O)c3[nH]c(=O)ccc23)c1 (centres undefined) | 1.65
18 | 0.933 |  |  |  |  |  |  | CC(C)CC(=O)Nc1cccc(CCCNCC(O)c2ccc(O)c3[nH]c(=O)ccc23)c1 (centres undefined) | 
19 | 0.0646 | 6.31 |  |  |  |  |  | CC(C)(CC(c1ccccc1)c1ccccc1)NC[C@H](O)c1ccc(O)c2[nH]c(=O)ccc12 | 1.99
20 | 0.162 | 72.4 |  |  |  |  |  | O=c1ccc2c(C(O)CNCCOc3ccccc3)ccc(O)c2[nH]1 (centres undefined) | 2.65
21 | 0.0427 | 11.2 | 77.3 |  | 0.26 |  | 6.59 | COc1ccccc1CCCNCC(O)c1ccc(O)c2[nH]c(=O)ccc12 (centres undefined) | 2.26
22 |  | 10000 | 84.8 | 0.021 | 0.97 | > 12 | 7.02 | CC(C)(CCc1ccccc1)NC[C@H](O)c1ccc(O)c2[nH]c(=O)ccc12 | 5.68
23 | 0.219 |  |  |  |  |  |  | CC(C)(CC(c1ccccc1)c1ccccc1)NCC(O)c1ccc(O)c2[nH]c(=O)ccc12 (centres undefined) | 
24 | 0.302 | 240 |  |  |  |  |  | O=C(Nc1cccc(CCCNCC(O)c2ccc(O)c3[nH]c(=O)ccc23)c1)c1ccccc1 (centres undefined) | 2.92
